According to ChEMBL document CHEMBL4219167, “Disulfiram-based disulfides as narrow-spectrum antibacterial agents” (Bioorg Med Chem Lett, 2018):
Converted amounts (≈) assume the structure as drawn.

Legend:
[1] = system: Staphylococcus epidermidis; test: Synergistic antibacterial activity against vancomycin-intermediate resistant Staphylococcus epidermidis NRS53 assessed as fractional inhibitory concentration in presence of vancomycin after 20 hrs by checkerboard microdilution assay; format: functional
[2] = system: Staphylococcus aureus; test: Synergistic antibacterial activity against vancomycin-resistant Staphylococcus aureus HIP14300 after 20 hrs in presence of vancomycin by checkerboard microdilution assay; format: functional; conditions: HIP14300, 20 h
[3] = system: Pseudomonas aeruginosa; test: Antibacterial activity against Pseudomonas aeruginosa ATCC 15442 after 20 hrs by broth microdilution assay; format: functional; conditions: ATCC 15442, 20 h
Summary of the method: (§1)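 Medium is tryptic soy broth, 37°C. Overnight culture is adjusted to 0.5 McFarland, diluted 1:100 and exposed to serial dilutions (test agents from 1 mM or 1 mg/mL DMSO stocks; control antibiotics in water). Incubation lasts 20 h. MIC is the lowest concentration with no visible growth.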

[4] = system: Salmonella typhi; test: Antibacterial activity against Salmonella typhi Ty2 after 20 hrs by Todd Hewitt broth broth microdilution method; format: functional, Salmonella enterica subsp. enterica serovar Typhi str. Ty2; conditions: Salmonella enterica
[5] = system: Enterococcus faecium; test: Antibacterial activity against vancomycin-resistant Enterococcus faecium ATCC 700221 after 20 hrs by broth microdilution assay; format: functional; conditions: ATCC 700221, 20 h
Summary of the method: (§2)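 Brain heart infusion broth at 37°C; E. faecium under 5% CO2. Cells at 0.5 McFarland are diluted 1:100 and exposed to serial dilutions (DMSO stocks 1 mM or 1 mg/mL; controls in water).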

[6] = system: Staphylococcus aureus; test: Synergistic antibacterial activity against methicillin-resistant Staphylococcus aureus COL assessed as vancomycin MIC after 20 hrs by checkerboard microdilution assay; format: functional
[7] = system: Staphylococcus aureus; test: Synergistic antibacterial activity against methicillin-resistant Staphylococcus aureus COL in presence of vancomycin after 20 hrs by checkerboard microdilution assay; format: functional
[8] = system: Yersinia pestis; test: Antibacterial activity against Yersinia pestis Kim D2 after 20 hrs by broth microdilution assay; format: functional; conditions: Kim D2, 20 h
[9] = system: Proteus mirabilis; test: Antibacterial activity against Proteus mirabilis HM-752 after 20 hrs by broth microdilution assay; format: functional; conditions: HM-752, 20 h; summary of the method: as §1
[10] = system: Yersinia pestis; test: Antibacterial activity against Yersinia pestis Kuma D7 after 20 hrs by broth microdilution assay; format: functional; conditions: Kuma D7, 20 h
[11] = Selectivity index, ratio of IC50 for cytotoxicity against human HepG2 cells to MIC for antibacterial activity against methicillin-resistant Staphylococcus aureus COL; format: toxicity, cell-based; conditions: read-out: Selectivity Index
[12] = system: Staphylococcus epidermidis; test: Synergistic antibacterial activity against vancomycin-intermediate resistant Staphylococcus epidermidis NRS53 assessed as vancomycin MIC after 20 hrs by checkerboard microdilution assay; format: functional; conditions: NRS53, 20 h
[13] = system: Escherichia coli; test: Antibacterial activity against Escherichia coli DC10B after 20 hrs by broth microdilution assay; format: functional; summary of the method: as §1
[14] = system: Staphylococcus aureus; test: Synergistic antibacterial activity against vancomycin-resistant Staphylococcus aureus HIP14300 assessed as fractional inhibitory concentration in presence of vancomycin after 20 hrs by checkerboard microdilution assay; format: functional
[15] = system: Streptococcus agalactiae; test: Antibacterial activity against Streptococcus agalactiae SGBS005 after 20 hrs by broth microdilution assay; format: functional; conditions: SGBS005, 20 h
[16] = system: Bacillus anthracis; test: Antibacterial activity against Bacillus anthracis Weybridge after 20 hrs by broth microdilution assay; format: functional
[17] = rat, microsomes
[18] = system: Staphylococcus epidermidis; test: Synergistic antibacterial activity against vancomycin-intermediate resistant Staphylococcus epidermidis NRS53 after 20 hrs in presence of vancomycin by checkerboard microdilution assay; format: functional; conditions: NRS53, 20 h
[19] = system: Listeria monocytogenes; test: Antibacterial activity against Listeria monocytogenes Gibson after 20 hrs by broth microdilution assay; format: functional; summary of the method: as §2
[20] = Selectivity index, ratio of IC50 for cytotoxicity against human HepG2 cells to MIC for antibacterial activity against vancomycin-intermediate resistant Staphylococcus aureus; format: toxicity, cell-based; conditions: read-out: Selectivity Index
[21] = system: Klebsiella pneumoniae; test: Antibacterial activity against Klebsiella pneumoniae 700603 after 20 hrs by broth microdilution assay; format: functional; conditions: Klebsiella pneumoniae, 700603, 20 h; summary of the method: as §1
[22] = system: Micrococcus luteus; test: Antibacterial activity against Micrococcus luteus SK58 after 20 hrs by broth microdilution assay; format: functional; conditions: SK58, 20 h
[23] = Selectivity index, ratio of IC50 for cytotoxicity against human HepG2 cells to MIC for antibacterial activity against vancomycin-resistant Staphylococcus aureus HIP14300; format: toxicity, cell-based; conditions: read-out: Selectivity Index
[24] = system: Staphylococcus epidermidis; test: Antibacterial activity against vancomycin-intermediate resistant Staphylococcus epidermidis NRS6 after 20 hrs by broth microdilution assay; format: functional; conditions: NRS6, 20 h
[25] = system: Shigella dysenteriae; test: Antibacterial activity against Shigella dysenteriae Newcastle 1934 after 20 hrs by broth microdilution assay; format: functional; conditions: Newcastle 1934, 20 h; summary of the method: as §1
[26] = system: Bacillus anthracis; test: Antibacterial activity against Bacillus anthracis Ames 35 after 20 hrs by broth microdilution assay; format: functional; conditions: Ames 35, 20 h
[27] = system: Staphylococcus aureus; test: Antibacterial activity against methicillin-resistant Staphylococcus aureus COL after 20 hrs by broth microdilution assay; format: functional
[28] = system: Staphylococcus aureus; test: Synergistic antibacterial activity against vancomycin-intermediate resistant Staphylococcus aureus AR-217 after 20 hrs in presence of vancomycin by checkerboard microdilution assay; format: functional; conditions: AR-217, 20 h
[29] = system: Yersinia enterocolitica; test: Antibacterial activity against Yersinia enterocolitica WA-314 after 20 hrs by broth microdilution assay; format: functional; conditions: WA-314, 20 h
Summary of the method: (§3)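 Yersinia cultured in tryptic soy broth at 28°C. A 0.5 McFarland suspension diluted 1:100 receives serial dilutions of agents from 1 mM or 1 mg/mL DMSO stocks; control antibiotics are in water.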

[30] = system: Staphylococcus aureus; test: Synergistic antibacterial activity against vancomycin-resistant Staphylococcus aureus HIP14300 assessed as vancomycin MIC after 20 hrs by checkerboard microdilution assay; format: functional; conditions: HIP14300, 20 h
[31] = system: Burkholderia cepacia; test: Antibacterial activity against Burkholderia cepacia UCB 717 after 20 hrs by broth microdilution assay; format: functional; conditions: UCB 717, 20 h; summary of the method: as §1
[32] = system: Staphylococcus aureus; test: Synergistic antibacterial activity against vancomycin-intermediate resistant Staphylococcus aureus AR-217 assessed as fractional inhibitory concentration in presence of vancomycin after 20 hrs by checkerboard microdilution assay; format: functional
[33] = system: Brucella neotomae; test: Antibacterial activity against Brucella neotomae 5K33 after 20 hrs by broth microdilution assay; format: functional; conditions: 5K33, 20 h
[34] = system: Bacillus anthracis; test: Antibacterial activity against Bacillus anthracis Sterne 34F2 after 20 hrs by broth microdilution assay; format: functional; conditions: Sterne 34F2, 20 h
[35] = system: Citrobacter freundii; test: Antibacterial activity against Citrobacter freundii 4_7_47CFAA after 20 hrs by broth microdilution assay; format: functional
Summary of the method: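 Brucella broth, 37°C, 5% CO2. Inoculum is 0.5 McFarland diluted 1:100, with serial drug dilutions from DMSO stocks (1 mM or 1 mg/mL) and control antibiotics in water.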

[36] = system: Acinetobacter baumannii; test: Antibacterial activity against Acinetobacter baumannii AB5075 after 20 hrs by broth microdilution assay; format: functional; conditions: AB5075, 20 h
[37] = system: Staphylococcus aureus; test: Antibacterial activity against vancomycin-intermediate resistant Staphylococcus aureus AR-217 after 20 hrs by broth microdilution assay; format: functional; conditions: AR-217, 20 h
[38] = system: Vibrio cholerae; test: Antibacterial activity against Vibrio cholerae TS D4 after 20 hrs by Todd Hewitt broth broth microdilution method; format: functional; conditions: TS D4, 20 h
[39] = system: Staphylococcus aureus; test: Synergistic antibacterial activity against methicillin-resistant Staphylococcus aureus COL assessed as fractional inhibitory concentration in presence of vancomycin after 20 hrs by checkerboard microdilution assay; format: functional
[40] = system: Burkholderia multivorans; test: Antibacterial activity against Burkholderia multivorans CF2 after 20 hrs by broth microdilution assay; format: functional; conditions: CF2, 20 h; summary of the method: as §1
[41] = rat, microsomes, 1 h
[42] = system: HepG2; test: Cytotoxicity against human HepG2 cells assessed as reduction in cell viability after 72 hrs by MTT assay; format: cell-based; conditions: HepG2, 72 h
[43] = system: Yersinia pseudotuberculosis; test: Antibacterial activity against Yersinia pseudotuberculosis P61 after 20 hrs by broth microdilution assay; format: functional; conditions: P61, 20 h; summary of the method: as §3
[44] = system: Staphylococcus epidermidis; test: Antibacterial activity against vancomycin-intermediate resistant Staphylococcus epidermidis NRS53 after 20 hrs by broth microdilution assay; format: functional; conditions: NRS53, 20 h
[45] = system: Staphylococcus aureus; test: Antibacterial activity against vancomycin-resistant Staphylococcus aureus HIP14300 after 20 hrs by broth microdilution assay; format: functional; conditions: HIP14300, 20 h
[46] = system: Streptococcus pyogenes; test: Antibacterial activity against Streptococcus pyogenes H293 after 20 hrs by broth microdilution assay; format: functional; conditions: H293, 20 h
[47] = system: Francisella tularensis; test: Antibacterial activity against Francisella tularensis Utah 112 after 20 hrs by broth microdilution assay; format: functional; conditions: Utah 112, 20 h
[48] = system: Bacillus cereus; test: Antibacterial activity against Bacillus cereus Gibson 971 after 20 hrs by broth microdilution assay; format: functional; conditions: Gibson 971, 20 h
[49] = system: Bacillus anthracis; test: Antibacterial activity against Bacillus anthracis UM23-1 after 20 hrs by broth microdilution assay; format: functional; conditions: UM23-1, 20 h
[50] = system: Streptococcus pneumoniae; test: Antibacterial activity against Streptococcus pneumoniae TCH8431 after 20 hrs by broth microdilution assay; format: functional; conditions: TCH8431, 20 h
[51] = system: Corynebacterium striatum; test: Antibacterial activity against Corynebacterium striatum FS-1 after 20 hrs by broth microdilution assay; format: functional; conditions: FS-1, 20 h
[52] = system: Rhodococcus erythropolis; test: Antibacterial activity against Rhodococcus erythropolis SK121 after 20 hrs by broth microdilution assay; format: functional; conditions: SK121, 20 h
Summary of the method: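 R. erythropolis grown in brain heart infusion broth at 30°C. A 0.5 McFarland suspension diluted 1:100 is treated with serial dilutions from 1 mM or 1 mg/mL DMSO stocks; control antibiotics are in water.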

SMILES: CCCCCCCCSSC(=S)N(CC)CC
- FIC [1]: 0.75
- MIC [2]: 1 µg/mL
- MIC [3]: > 32 µM
- MIC [4]: > 32 µM
- MIC [5]: 8 µM (≈ 2.35 µg/mL)
- MIC [6]: 1 µg/mL
- MIC [7]: 0.25 µg/mL
- MIC [8]: 32 µM (≈ 9.39 µg/mL)
- MIC [9]: > 32 µM
- MIC [10]: 32 µM (≈ 9.39 µg/mL)
- selectivity ratio [11]: > 13
- MIC [12]: 2 µg/mL
- MIC [13]: > 32 µM
- FIC [14]: 0.5
- MIC [15]: 32 µM (≈ 9.39 µg/mL)
- MIC [16]: 2 µM (≈ 0.587 µg/mL)
- beta t1/2 [17]: 1.02 h
- MIC [18]: 1 µg/mL
- MIC [19]: 4 µM (≈ 1.17 µg/mL)
- selectivity ratio [20]: > 13
- MIC [21]: > 32 µM
- MIC [22]: 16 µM (≈ 4.7 µg/mL)
- selectivity ratio [23]: > 13
- MIC [24]: 4 µM (≈ 1.17 µg/mL)
- MIC [25]: > 32 µM
- MIC [26]: 4 µM (≈ 1.17 µg/mL)
- MIC [27]: 4 µM (≈ 1.17 µg/mL)
- MIC [28]: 0.25 µg/mL
- MIC [29]: > 32 µM
- MIC [30]: 1 µg/mL
- MIC [31]: > 32 µM
- FIC [32]: 0.56
- MIC [33]: > 32 µM
- MIC [34]: 2 µM (≈ 0.587 µg/mL)
- MIC [35]: > 32 µM
- MIC [36]: > 32 µM
- MIC [37]: 4 µM (≈ 1.17 µg/mL)
- MIC [38]: > 32 µM
- FIC [39]: 0.75
- MIC [40]: > 32 µM
- CLH [41]: 22.6 µL/min/mg
- IC50 [42]: 50 µM
- MIC [43]: > 32 µM
- MIC [44]: 2 µg/mL (≈ 6.81 µM)
- MIC [45]: 4 µM (≈ 1.17 µg/mL)

SMILES: CCCSSC(=S)N(CC)CC
- MIC [46]: 32 µM (≈ 7.15 µg/mL)
- MIC [3]: > 32 µM
- MIC [4]: > 32 µM
- MIC [5]: > 32 µM
- MIC [8]: 16 µM (≈ 3.57 µg/mL)
- MIC [9]: > 32 µM
- MIC [10]: 32 µM (≈ 7.15 µg/mL)
- MIC [13]: > 32 µM
- MIC [15]: > 32 µM
- MIC [16]: 4 µM (≈ 0.894 µg/mL)
- MIC [19]: 16 µM (≈ 3.57 µg/mL)
- MIC [21]: > 32 µM
- MIC [22]: 16 µM (≈ 3.57 µg/mL)
- MIC [24]: 32 µM (≈ 7.15 µg/mL)
- MIC [25]: > 32 µM
- MIC [47]: 32 µM (≈ 7.15 µg/mL)
- MIC [26]: 4 µM (≈ 0.894 µg/mL)
- MIC [27]: 16 µM (≈ 3.57 µg/mL)
- MIC [48]: 1 µM (≈ 0.223 µg/mL)
- MIC [29]: > 32 µM
- MIC [31]: > 32 µM
- MIC [33]: > 32 µM
- MIC [34]: 4 µM (≈ 0.894 µg/mL)
- MIC [35]: > 32 µM
- MIC [36]: > 32 µM
- MIC [37]: 8 µM (≈ 1.79 µg/mL)
- MIC [49]: 4 µM (≈ 0.894 µg/mL)
- MIC [38]: 32 µM (≈ 7.15 µg/mL)
- MIC [40]: 32 µM (≈ 7.15 µg/mL)
- MIC [50]: > 32 µM
- IC50 [42]: 51 µM
- MIC [51]: > 32 µM
- MIC [43]: > 32 µM
- MIC [52]: 16 µM (≈ 3.57 µg/mL)
- MIC [45]: 16 µM (≈ 3.57 µg/mL)
